Results on 13 molecules are retold here after ChEMBL document CHEMBL1149048, “Kneglomeratanol, kneglomeratanones A and B, and related bioactive compounds from Knema glomerata” (J Nat Prod, 1994).

The nature of series [1]: Toxicity in brine shrimp larvae. The format is organism-based. To be noted: artemia, in vivo.
Series [2] deals with Agrobacterium tumefaciens. Nature of the series: Antitumor activity against Agrobacterium tumefaciens-induced crown gall tumors in potato by disk test relative to control. Type of series: functional. The method, boiled down:
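Crown gall tumors on potato discs were scored, and the read-out was % inhibition relative to control. The assay was run in-house.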

The subject of series [3] is A549. Nature of the series: Cytotoxicity against human A549 cells after 7 days. The format is functional. The conditions noted are these: A549, 168 h, read-out: ED50 (the source's name). The method, boiled down:
(§1)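 This was a seven-day in vitro cytotoxicity test run under standard protocols on three solid tumor lines: A-549 (human lung carcinoma), MCF-7 (human breast carcinoma) and HT-29 (human colon adenocarcinoma). Adriamycin was the positive control.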

Series [4] concerns MCF7. Put plainly: Cytotoxicity against human MCF7 cells after 7 days. Type of series: functional. The conditions noted are these: MCF7, 168 h, read-out: ED50 (the source's name). The method, boiled down: as §1
Series [5] concerns HT-29. Put plainly: Cytotoxicity against human HT-29 cells after 7 days. Type of series: functional. To be noted: HT-29, 168 h, read-out: ED50 (the source's name). The method, boiled down: as §1

Converted amounts (≈) assume the structure as drawn.

As usually defined, the LC50 is the concentration lethal to half of the exposed cells or organisms. Read a high LC50 as lower toxicity. A word on the T/C: it is the ratio of treated to control. Molecule `Oc1cccc(CCCCCCCCCCCCc2ccccc2)c1` came in with an LC50 in series [1] of 1.37 µg/mL (≈ 4.05 µM). Further, the T/C in series [2] amounted to 39%. Further, the EC50 in series [3] turned out to be 1.85 µg/mL (≈ 5.46 µM); in series [4], 2.09 µg/mL (≈ 6.17 µM); in series [5], 2.62 µg/mL (≈ 7.74 µM).
As to `Oc1cccc(CCCCCCCCCCc2ccccc2)c1`, the LC50 in series [1] stood at 0.45 µg/mL (≈ 1.45 µM). In series [2], this molecule registered a T/C of 54%. Moreover, the figures for the EC50 in series [3], in series [4] and in series [5] were 35 µg/mL (≈ 113 µM), 7.76 µg/mL (≈ 25 µM) and 28.6 µg/mL (≈ 92.1 µM), respectively.
Molecule `Oc1cc(O)cc(CCCCCCCCCCc2ccccc2)c1` showed a 50% lethal concentration (LC50) in series [1] of 0.47 µg/mL (≈ 1.44 µM). Moreover, the T/C in series [2] is reported as 62%. Moreover, the EC50 in series [3] was determined as 3.49 µg/mL (≈ 10.7 µM); in series [4] it was 2.69 µg/mL (≈ 8.24 µM); in series [5], 3.24 µg/mL (≈ 9.92 µM).
Molecule `O=C(O)c1c(O)cccc1CCCCCCCCCCCCc1ccccc1` had a 50% lethal concentration (LC50) in series [1] of 1.24 µg/mL (≈ 3.24 µM). Further, the T/C in series [2] is given as 61%. The EC50 in series [3] was 15 µg/mL (≈ 39.2 µM); in series [4], 3.06 µg/mL (≈ 8 µM); in series [5], 2.98 µg/mL (≈ 7.79 µM).
`CC(=O)c1c(O)cc(O)cc1CCCCCCCCCCc1ccccc1`: the LC50 in series [1] came out at 0.18 µg/mL (≈ 0.488 µM). This molecule also yielded a T/C in series [2] of 30%. Moreover, the figures for the EC50 in series [3], in series [4] and in series [5] were 3.22 µg/mL (≈ 8.74 µM), 2.87 µg/mL (≈ 7.79 µM) and 4.47 µg/mL (≈ 12.1 µM), respectively.
Turning to `Oc1cc(O)cc(CCCCCCCCCCCCc2ccccc2)c1`, the LC50 in series [1] turned out to be 0.33 µg/mL (≈ 0.931 µM). Further, the T/C in series [2] amounted to 45%. Moreover, the EC50 was determined as 3.26 µg/mL (≈ 9.2 µM) in series [3], 1.84 µg/mL (≈ 5.19 µM) in series [4] and 2.87 µg/mL (≈ 8.1 µM) in series [5].
The molecule `COc1ccc(-c2coc3cc(O)cc(O)c3c2=O)cc1` [BIOCHANIN] registered an LC50 in series [1] of 107 µg/mL (≈ 376 µM). In addition, the T/C in series [2] stood at 54%. Moreover, the values for the EC50 in series [3], in series [4] and in series [5] were 19.8 µg/mL (≈ 69.5 µM), 5.49 µg/mL (≈ 19.3 µM) and 28.4 µg/mL (≈ 99.8 µM), respectively.
In series [1], `CCCCCCCCCCCCCCCc1cc(O)cc(O)c1` [CARDOL] yielded a median lethal concentration (LC50) of 7.65 µg/mL (≈ 23.9 µM). Also, in series [2], the T/C was 41%. Moreover, the EC50 in series [3] turned out to be 2.37 µg/mL (≈ 7.39 µM); in series [4], 2.41 µg/mL (≈ 7.52 µM); in series [5], 3.25 µg/mL (≈ 10.1 µM).
`COc1cccc2c1C(=O)c1c(O)c3c(c(O)c1C2=O)C[C@@](O)(C(=O)CO)C[C@@H]3O[C@H]1C[C@H](N)[C@H](O)[C@H](C)O1` [DOXORUBICIN]: the EC50 was 0.00148 µg/mL (≈ 0.00272 µM) in series [3], 0.147 µg/mL (≈ 0.27 µM) in series [4] and 0.00669 µg/mL (≈ 0.0123 µM) in series [5].
The molecule `COc1ccc(-c2coc3cc(O)ccc3c2=O)cc1` [FORMONONETIN] had a median lethal concentration (LC50) in series [1] of 22.7 µg/mL (≈ 84.6 µM). Moreover, the T/C in series [2] is recorded as 79%. For the same molecule, the EC50 in series [3] stood at 2.87 µg/mL (≈ 10.7 µM); in series [4] it was 1.96 µg/mL (≈ 7.31 µM); in series [5] it was 6.43 µg/mL (≈ 24 µM).
In turn, `Oc1cccc(CCCCCCCCC[C@H](O)c2ccccc2)c1` [KNEGLOMERATANOL] came in with a median lethal concentration (LC50) in series [1] of 0.21 µg/mL (≈ 0.643 µM). In series [2], this molecule gave a T/C of 29%. The EC50 is 5.99 µg/mL (≈ 18.3 µM) in series [3], 2.32 µg/mL (≈ 7.11 µM) in series [4] and 9.33 µg/mL (≈ 28.6 µM) in series [5].
`CC(=O)c1c(O)cc(O)cc1CCCCCCCCc1ccccc1` [KNEGLOMERATANONE A]: the LC50 in series [1] was found to be 0.37 µg/mL (≈ 1.09 µM). The same molecule displayed a T/C in series [2] of 38%. For the same molecule, the EC50 in series [3] stood at 3.89 µg/mL (≈ 11.4 µM); in series [4] it was 3.44 µg/mL (≈ 10.1 µM); in series [5], 18.8 µg/mL (≈ 55.3 µM).
In the same order, the values of `CCCCCCCCCCCCCc1cc(O)cc(O)c1C(C)=O` [KNEGLOMERATANONE B] are 1.92 µg/mL (≈ 5.74 µM), 38%, 2.3 µg/mL (≈ 6.88 µM), 1.12 µg/mL (≈ 3.35 µM) and 6.56 µg/mL (≈ 19.6 µM).
